Results on 16 molecules are retold here after ChEMBL document CHEMBL1255228 (J Med Chem, 2010).

The target in one assay is Cannabinoid receptor 1 (Rattus norvegicus, UniProt P20272). The assay is described as follows: Displacement of [3H]CP55940 from rat brain CB1 receptor.
Assay [1] has as its target Cannabinoid receptor 2 (Mus musculus, UniProt P47936). Description: Displacement of [3H]CP55940 from mouse spleen CB2 receptor. It is filed as tissue-based. In general terms: Displacement assays read how much labelled ligand stays bound in the presence of the test substance.
Assay [2] deals with Cannabinoid receptor 2 (Homo sapiens, UniProt P34972). Description: Displacement of [3H]CP55940 from human CB2 receptor expressed in HEK293 cells. The assay is classed as cell-based.
Assay [3] concerns Rattus norvegicus. The assay is described as follows: Antinociceptive activity in sc dosed Sprague-Dawley rat assessed as thermal-stimulus induced tail flick latency after 120 mins. The conditions noted are these: 2 h. The assay is classed as functional. Put shortly:
(§1)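 Female Sprague-Dawley rats (200–350 g, n=5-6/group), tested repeatedly with ≥3 days between sessions. Drug given s.c. (1.0 ml/kg) in 20% ethanol/20% alkamuls/60% saline diluted with saline; morphine in saline. Lamp set for 2–3 sec baseline, 6.0 sec cut-off; two baselines at 10 min intervals; latency read at 30, 60, 120, 180, 360 min. Expressed as %MPE.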
A general note: Thermal pain tests record how soon the animal reacts.

Assay [4] relates to Rattus norvegicus. The assay is described as follows: Antinociceptive activity in Sprague-Dawley rat assessed as reduction in heat-induced tail flick latency at 0.1 mg/kg, sc after 120 mins. It is filed as functional. Further details: scale not given: the % may be the effect or the level left. The conditions noted are these: route subcutaneous. Put shortly: as §1
Assay [5] is filed under the species Rattus norvegicus. The assay is described as follows: Antinociceptive activity in Sprague-Dawley rat assessed as reduction in heat-induced tail flick latency. Further details: scale not given: the % may be the effect or the level left. The assay is classed as functional. Put shortly:
as §1

Cannabinoid receptor 1, sequence (P20272 whole entry): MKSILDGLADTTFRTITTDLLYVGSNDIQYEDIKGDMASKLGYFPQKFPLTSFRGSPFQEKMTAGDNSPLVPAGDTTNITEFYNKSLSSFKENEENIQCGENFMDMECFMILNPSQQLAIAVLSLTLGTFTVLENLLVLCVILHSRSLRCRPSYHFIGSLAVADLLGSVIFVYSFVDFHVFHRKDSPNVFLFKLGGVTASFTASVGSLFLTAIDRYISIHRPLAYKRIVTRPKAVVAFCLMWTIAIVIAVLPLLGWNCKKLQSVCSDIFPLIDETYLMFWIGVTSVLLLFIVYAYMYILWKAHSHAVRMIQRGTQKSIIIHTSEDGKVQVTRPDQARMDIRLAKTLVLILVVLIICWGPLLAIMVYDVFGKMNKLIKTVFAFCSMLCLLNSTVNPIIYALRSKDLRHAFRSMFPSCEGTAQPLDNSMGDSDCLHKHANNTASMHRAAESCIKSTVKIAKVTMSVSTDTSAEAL
Cannabinoid receptor 2 (Homo sapiens, UniProt P34972), sequence (P34972 whole entry): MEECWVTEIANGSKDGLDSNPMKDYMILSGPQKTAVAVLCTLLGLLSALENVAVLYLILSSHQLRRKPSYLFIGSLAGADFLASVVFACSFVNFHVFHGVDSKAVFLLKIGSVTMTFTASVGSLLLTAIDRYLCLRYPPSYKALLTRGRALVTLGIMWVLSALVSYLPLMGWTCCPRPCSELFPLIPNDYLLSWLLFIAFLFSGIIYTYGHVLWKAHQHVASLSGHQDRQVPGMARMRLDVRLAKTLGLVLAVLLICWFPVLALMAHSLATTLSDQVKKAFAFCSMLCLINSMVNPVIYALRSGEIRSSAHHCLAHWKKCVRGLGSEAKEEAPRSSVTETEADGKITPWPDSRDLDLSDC
Cannabinoid receptor 2 (Mus musculus, UniProt P47936), sequence (P47936 whole entry): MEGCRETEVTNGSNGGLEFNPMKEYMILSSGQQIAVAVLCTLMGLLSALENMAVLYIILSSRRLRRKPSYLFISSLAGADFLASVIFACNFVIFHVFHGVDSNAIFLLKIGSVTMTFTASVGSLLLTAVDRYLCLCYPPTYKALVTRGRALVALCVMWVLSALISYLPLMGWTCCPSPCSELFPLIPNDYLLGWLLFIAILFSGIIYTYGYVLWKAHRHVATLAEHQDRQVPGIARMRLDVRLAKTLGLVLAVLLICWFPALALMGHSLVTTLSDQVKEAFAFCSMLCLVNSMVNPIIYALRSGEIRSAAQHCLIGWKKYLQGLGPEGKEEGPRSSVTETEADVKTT

The Ki is the equilibrium dissociation constant of an inhibitor or competing ligand from its target. As to `CCCCCCC1(c2cc(O)c3c(c2)OC(C)(C)[C@@H]2CCC(=O)C[C@@H]32)SCCS1`, the figures for the inhibitory constant (Ki) on Cannabinoid receptor 1, on Cannabinoid receptor 2 [1] and on Cannabinoid receptor 2 [2] were 6.57 nM, 42.3 nM and 32.6 nM, respectively.
As for `CCCC/C=C\C1(c2cc(O)c3c(c2)OC(C)(C)[C@@H]2CCC(=O)C[C@@H]32)CCC1`, the Ki at Cannabinoid receptor 1 amounted to 1.13 nM; on Cannabinoid receptor 2 [1], 12 nM; at Cannabinoid receptor 2 [2], 15.1 nM.
With `CCCCCCC1(c2cc(O)c3c(c2)OC(C)(C)[C@@H]2CCC(=O)C[C@@H]32)CCC1`, the Ki on Cannabinoid receptor 1 was determined as 0.84 nM; on Cannabinoid receptor 2 [1], 13.7 nM; at Cannabinoid receptor 2 [2] it was 11.9 nM.
On to `CC1(C)Oc2cc(C3(CCCCBr)CCCC3)cc(O)c2[C@@H]2CC(=O)CC[C@H]21`, for which the Ki at Cannabinoid receptor 1 is 13.1 nM; on Cannabinoid receptor 2 [1] it was 13.9 nM.
As for `CC1(C)Oc2cc(C3(CCCCCBr)CCCC3)cc(O)c2[C@@H]2CC(=O)CC[C@H]21`, the Ki was determined as 1.03 nM at Cannabinoid receptor 1, 2.59 nM at Cannabinoid receptor 2 [1] and 1.32 nM at Cannabinoid receptor 2 [2].
`CC1(C)Oc2cc(C3(CCCCCCBr)CCCC3)cc(O)c2[C@@H]2CC(=O)CC[C@H]21`: the values for the Ki on Cannabinoid receptor 1, on Cannabinoid receptor 2 [1] and at Cannabinoid receptor 2 [2] were 4.96 nM, 1.6 nM and 3.02 nM, respectively.
As to `CC1(C)Oc2cc(C3(CCCCC#N)CCCC3)cc(O)c2[C@@H]2CC(=O)CC[C@H]21`, the Ki is 3.14 nM on Cannabinoid receptor 1 and 2.78 nM at Cannabinoid receptor 2 [1].
As for `CC1(C)Oc2cc(C3(CCCCCBr)CCC3)cc(O)c2[C@@H]2CC(=O)CC[C@H]21`, the inhibitory constant (Ki) on Cannabinoid receptor 1 is 2.33 nM; on Cannabinoid receptor 2 [1] it was 7.56 nM; at Cannabinoid receptor 2 [2] it was 5.88 nM.
The ED50 is the midpoint of the dose-response relation. For `CCCCCCC1(c2cc(O)c3c(c2)OC(C)(C)[C@@H]2CC[C@@H](O)C[C@@H]32)CCC1`, the inhibition constant Ki on Cannabinoid receptor 1 is 0.16 nM; at Cannabinoid receptor 2 [1], 4.21 nM; at Cannabinoid receptor 2 [2], 5.13 nM. For the same molecule, in the assay with Rattus norvegicus [3], the ED50 came to 0.026 mg/kg.
With `CC1(C)Oc2cc(C3(CCCCCBr)CCC3)cc(O)c2[C@@H]2C[C@H](O)CC[C@H]21`, the Ki at Cannabinoid receptor 1 turned out to be 1.37 nM.
For the molecule `CC1(C)Oc2cc(C3(CCCCCBr)CCC3)cc(O)c2[C@@H]2C[C@@H](O)CC[C@H]21`, on Cannabinoid receptor 1, the affinity corresponds to a Ki of 1.5 nM.
As for `CCCCCc1cc(O)c2c(c1)OC(C)(C)[C@@H]1CCC(=O)C[C@@H]21`, the figures for the Ki on Cannabinoid receptor 1 and at Cannabinoid receptor 2 [1] were 333 nM and 265 nM, respectively.
Take `CCCC/C=C\C1(c2cc(O)c3c(c2)OC(C)(C)[C@@H]2CCC(=O)C[C@@H]32)CCCC1`: the Ki was 1.23 nM on Cannabinoid receptor 1, 5.25 nM on Cannabinoid receptor 2 [1] and 7.02 nM at Cannabinoid receptor 2 [2].
For `CCCCCCC1(c2cc(O)c3c(c2)OC(C)(C)[C@@H]2CCC(=O)C[C@@H]32)CCCC1`, the Ki stood at 1.76 nM on Cannabinoid receptor 1, 0.97 nM on Cannabinoid receptor 2 [1] and 3.34 nM on Cannabinoid receptor 2 [2].
Consider `CCCCCCC(C)(C)c1cc(O)c2c(c1)OC(C)(C)[C@@H]1CCC(=O)C[C@@H]21` [NABILONE], for which the Ki at Cannabinoid receptor 1 came out at 2.2 nM; on Cannabinoid receptor 2 [1], 1.8 nM.
Consider `Cc1c(C(=O)NN2CCCCC2)nn(-c2ccc(Cl)cc2Cl)c1-c1ccc(Cl)cc1` [RIMONABANT], for which the values for the Activity in the assay with Rattus norvegicus [4] and in the assay listed under Rattus norvegicus [5] were 85.4% and 48%, respectively.
